# This excerpt belongs to a sample that is enriched for hits.
# L major viab – Leishmania major promastigote growth inhibition; Leishmania major promastigotes, resazurin fluorescence viability; AID 1063; 9% of 200,000 active; inhibition, % at 10 µM; in the data active means inhibition above about 50%;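 further: promastigotes grown with compound for 44 hours at 28 °C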
# Lipid droplet – hepatic lipid droplet formation modulation. inhibition, % at 6.5 µM. 0.4% of 240,000 active. AML12 mouse hepatocytes, oleate lipid droplets, BODIPY imaging;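 active means lipid droplet intensity inhibited by at least 50%, with more than 500 cells counted; inconclusive means wells with under 300 cells, treated as cytotoxic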
#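 Material – AML12 mouse liver cells · Also added – oleate loading, 100 µM · Compound dosing – 6.5 µM single-point dosing · Times – overnight treatment with compound plus oleate · Measured by – fluorescence imaging, 20x objective, two fields per well · Read-out – percent inhibition of filter-corrected integrated lipid droplet intensity per well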
# MPTP block – permeability transition pore inhibition. inhibition, % at 10 µM. isolated mouse mitochondria, Ca2+ swelling absorbance, 30 min. 1.4% of 360,000 active;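 active means inhibition of 50% or more, scaled per plate between neutral and stimulator controls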
# DTT redox prof – compounds producing H2O2 with reducing agent – biochemical, NIH compound library profiling, artefact control for MLSCN library redox annotation, primary screen | activation, % at 10 µM | DTT-dependent redox cycling H2O2, phenol red/HRP absorbance; 100% = 100 µM peroxide control, 0% = buffer | 0.03% of 200,000 active | AID 878;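 active means activation of at least 50% relative to the plate's high and low controls in the primary single-dose screen; inactive means activation below 50%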;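 further: compound incubated with DTT at 0.8 mM final as the reducing agent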
# T cruzi inh – blocks replication of Trypanosoma cruzi. T. cruzi beta-gal in NIH3T3, luminescence, 90 h. inhibition, % (concentration not given with the values). 1.4% of 300,000 active. AID 1885;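 active means mean inhibition across valid replicates above about 55%, limit read from the data; inconclusive means mean below that limit but half or more replicates reach it; inactive means mean below it, under half of replicates reach it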;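 further: signal also drops with host cell toxicity which is not excluded here; higher percent means less beta-gal luminescence so fewer parasites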
#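 compound dosing = single 50 nL compound addition per well in DMSO | material = NIH/3T3 host cells with β-galactosidase reporter T. cruzi | input = 5,000 host fibroblasts per well | timing = ≥90 h infection period, 3 h prior cell attachment | read-out basis = percent inhibition of parasite-derived β-gal signal | detection = GalScreen β-gal luminescence, detergent lysis, 60 min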
# MPTP counter – membrane potential counter-screen of mitochondrial pore inhibitors; shares compounds with MPTP block; isolated mitochondria, Rhodamine 123 fluorescence; inhibition, % at 10 µM; 78% of 5,000 active; AID 624504; in the data active means inhibition above about 22%
# MPTP swell DR – dose response confirmation of mitochondrial permeability transition pore inhibitors; shares compounds with MPTP block; isolated mitochondria swelling, absorbance; IC50, µM; 58% of 780 active; in the data active means IC50 below about 20 µM
# MPTP cs DR – MPTP inhibitor counter-screen activity, dose response; IC50, µM; 49% of 780 active; isolated mitochondria counterscreen, fluorescence read-out; shares compounds with MPTP block; in the data active means IC50 below about 80 µM
# Hits are given with their value; . = inactive; ? = inconclusive; / = not tested or not shown.
SMILES,L major viab,Lipid droplet,MPTP block,DTT redox prof,T cruzi inh,MPTP counter,others
Oc1ccccc1-c1n[nH]c(-c2ccccc2O)n1,/,/,86.9,/,/,84.5,
COc1ccc(S(=O)(=O)Nc2c(NC3CCCCC3)c3ccccc3oc2=O)cc1OC,/,.,.,/,.,/,
O=C(NC1CCCCC1)C(c1ccccc1)N(C(=O)c1csnn1)C1CCCC1 (stereo not drawn),/,.,.,/,.,/,
CCC[C@H](CN[C@@H](CNC)[C@H](C)O)NCCc1ccc(OC)cc1,/,.,.,/,.,/,
CCOP(=O)(OCC)C(NC(=O)Nc1ccc(Cl)cc1)c1ccccc1 (stereo not drawn),.,.,.,.,.,/,
O=C(CSCc1ccc(F)cc1)Nc1ccccc1,.,.,.,.,.,/,
O=C(CC1C(=O)NCCN1C1CCCC1)NCc1cccc(OC(F)(F)F)c1 (stereo not drawn),/,.,.,/,.,/,
CCOC(=O)Cc1csc(SCC(=O)NC2CCCC2)n1,/,/,.,/,/,/,
CC(=O)c1c(C)[nH]c(C(=O)Nc2ccc(C)c(S(=O)(=O)Nc3ccc(C)cc3C)c2)c1C,/,.,92,/,.,72,
O=C(O)C1CC=CCC1C(=O)N1CCN(c2nc(-c3ccccc3)c3ccccc3n2)CC1 (stereo not drawn),.,/,82.6,.,.,.,MPTP swell DR=10.3;MPTP cs DR=.
CCC(C)(C)C1CCC(=NNC(=S)Nc2cccnc2)CC1 (stereo not drawn),.,.,.,.,.,/,
COc1ccc(C(C)(C)C)cc1S(=O)(=O)n1ccnc1C,.,.,.,.,.,/,
CCOC(=O)c1sc(NC(=O)CSc2nc(-c3ccco3)cc(C(F)(F)F)n2)c(C#N)c1C,.,.,84,.,.,.,MPTP swell DR=4;MPTP cs DR=<2.5
O=C(CSc1nc2ccc(Cl)cc2[nH]1)NCCc1ccc(Cl)cc1,.,.,68.8,.,.,59.8,
O=c1[nH]c(=O)n2c(c1-c1ccccc1)OC(CBr)C2 (stereo not drawn),/,/,.,/,/,/,
Cc1nc2ccc(NS(=O)(=O)c3cccc([N+](=O)[O-])c3)cc2s1,/,/,55,/,/,72,
Oc1ccc(C=Nc2ccc(N3CCOCC3)cc2)c(O)c1,.,.,.,.,.,/,
c1ccc2c(OCCCCN3CCOCC3)cccc2c1,/,.,.,/,.,/,
COC(=O)c1cccc(NC(=S)Nc2ccc(Cl)c(Cl)c2)c1,/,.,80,/,.,91,
CC1(c2ccc3ccccc3c2)NC(=O)N(CC(=O)N2CCN(Cc3ccc(C#N)cc3)CC2)C1=O (stereo not drawn),/,/,57,/,/,65,
CCOC(=O)c1sc(NC(=O)CSc2n[nH]c(-c3ccccc3)n2)c(C#N)c1C,.,.,100,.,.,71,
O=C1OCC(CO)(CO)N=C1NNc1ccccc1[N+](=O)[O-],/,.,.,/,.,/,
CCOC(=O)c1sc(NC(=O)CSc2nc(C)cc(C)n2)c(C#N)c1C,.,/,58,.,.,40,
COc1ccccc1N1CCN(S(=O)(=O)/C=C/c2ccccc2)CC1,.,.,.,.,.,/,
Cc1ccc(S(=O)(=O)N2CCCCC2)cc1NC(=O)Nc1ccc(Cl)cc1Cl,.,/,85,.,55,29,
SMILES,L major viab,Lipid droplet,MPTP block,DTT redox prof,T cruzi inh,MPTP counter,others
COC(=O)[C@@]1(Cc2ccc(F)cc2)[C@H]2c3cc(C(=O)N(C)C)n(CCF)c3C[C@H]2CN1C(=O)c1ccccc1,/,/,.,/,/,/,
CCN(CC)c1ccc(C(NC(=O)C(C)C)c2ccc3cccnc3c2O)cc1 (stereo not drawn),/,/,.,/,/,/,
C=CCN(C)CC/C=C1\c2ccccc2CSc2ccccc21,99.8,.,74.3,.,.,.,MPTP swell DR=17.5;MPTP cs DR=73.9
O=C(COc1ccccc1[N+](=O)[O-])N/N=C/C=C/c1ccco1,.,/,.,.,.,/,
Cc1cc(C(=O)NCC(c2cccs2)N2CCOCC2)ccc1[N+](=O)[O-] (stereo not drawn),/,.,.,/,.,/,
CCOC(=O)c1nc(NNC(=O)c2ccc([N+](=O)[O-])cc2)sc1C,/,.,78.3,/,.,67.4,
CCN(CC)S(=O)(=O)c1cc(NC(=O)Cc2ccc(S(=O)(=O)N3CCOCC3)s2)ccc1Cl,/,/,.,/,/,/,
CCOc1ccccc1NC(=O)CC(O)(C(F)(F)F)C(F)(F)F,.,.,.,.,.,/,

# Screens (PubChem)
